For twelve molecules, ID50 results are on record in ChEMBL document CHEMBL1125344, “(Pyridylcyanomethyl)piperazines as orally active PAF antagonists” (J Med Chem, 1992).

In test [1] the target is Platelet-activating factor receptor (Rattus norvegicus) (UniProt P46002). Briefly: In vivo dose administered intravenously to inhibit PAF-induced hypotension (PAF-Antagonistic activity) in normotensive rats by 56%. It is filed as functional, organism-based. The gist of the method: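 Male Sprague-Dawley rats, 180-220 g, anesthetized with sodium pentobarbital ip; blood pressure recorded from left carotid artery. Compound given iv in saline (1 mL/kg) via femoral vein 3 min before PAF 0.5 μg/kg iv; initial dose 5 mg/kg. Percentage inhibition of PAF-induced hypotension calculated versus vehicle-treated controls.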
Chain of Platelet-activating factor receptor (Rattus norvegicus) (P46002 whole entry): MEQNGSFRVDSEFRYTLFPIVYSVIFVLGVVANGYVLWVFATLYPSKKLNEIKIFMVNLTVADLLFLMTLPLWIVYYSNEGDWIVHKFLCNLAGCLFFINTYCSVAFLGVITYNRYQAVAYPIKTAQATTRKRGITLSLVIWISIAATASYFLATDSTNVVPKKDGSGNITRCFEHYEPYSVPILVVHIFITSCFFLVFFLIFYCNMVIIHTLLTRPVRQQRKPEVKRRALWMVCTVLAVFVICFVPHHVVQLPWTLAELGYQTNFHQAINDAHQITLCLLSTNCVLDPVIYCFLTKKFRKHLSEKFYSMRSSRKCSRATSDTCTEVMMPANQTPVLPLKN

The target is the same in test [2]. The test can be described thus: In vivo dose administered intravenously to inhibit PAF-induced hypotension (PAF-Antagonistic activity) in normotensive rats by 55%. It is filed as functional, organism-based.
Test [3] deals with Platelet-activating factor receptor (Mus musculus) (UniProt Q62035). The test can be described thus: Oral dose required to inhibit PAF-induced mortality (PAF-Antagonistic activity)in mice by 50%. In kind it is functional. Particulars: Mus sp. The method, boiled down:
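Male Swiss mice, 22-26 g, in groups of 10. Compound or saline given po (20 mL/kg) 60 min before C18-PAF 100 µg/kg plus propranolol 1 mg/kg by tail vein. ID50 from percent inhibition of mortality versus controls.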

Test [4] deals with Platelet-activating factor receptor (Rattus norvegicus) (UniProt P46002). Briefly: In vivo dose administered intravenously to inhibit PAF-induced hypotension (PAF-Antagonistic activity) in normotensive rats by 57%. It is filed as functional, organism-based.
Test [5] has the same target. The test can be described thus: In vivo dose administered intravenously to inhibit PAF-induced hypotension (PAF-Antagonistic activity) in normotensive rats by 59%. In kind it is functional, organism-based.
Test [6] has the same target. The test can be described thus: Dose required to inhibit PAF-induced hypotension (PAF-Antagonistic activity) in normotensive rats by 50%. It is filed as functional. The method, boiled down:
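Male Sprague-Dawley rats, 180-220 g, anesthetized with sodium pentobarbital ip. Carotid blood pressure recorded. Compound given iv in saline (1 mL/kg) via femoral vein 3 min before PAF 0.5 µg/kg iv; vehicle controls. ID50 by linear regression of one curve of at least four doses, each the mean % inhibition from two or more experiments.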

Chain of Platelet-activating factor receptor (Mus musculus) (Q62035 whole entry): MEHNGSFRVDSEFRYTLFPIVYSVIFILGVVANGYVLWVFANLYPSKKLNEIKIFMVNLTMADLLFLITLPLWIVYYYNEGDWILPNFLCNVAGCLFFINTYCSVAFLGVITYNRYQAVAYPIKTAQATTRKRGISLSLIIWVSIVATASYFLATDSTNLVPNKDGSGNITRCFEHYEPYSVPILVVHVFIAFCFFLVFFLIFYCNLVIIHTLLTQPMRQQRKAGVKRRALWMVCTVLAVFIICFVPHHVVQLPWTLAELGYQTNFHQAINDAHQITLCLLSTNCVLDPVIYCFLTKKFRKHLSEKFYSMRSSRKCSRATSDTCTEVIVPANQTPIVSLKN

In the case of `N#CC(c1cccnc1)N1CCN(C(=O)Cc2ccc3ccccc3c2)CC1` (configuration not stated), the ID50 in test [1] is 5 mg/kg.

`N#CC(c1cccnc1)N1CCN(C(=O)c2ccc3ccccc3c2)CC1` (configuration not stated) showed an ID50 in test [2] of 5 mg/kg.

On to `N#CC(c1cccnc1)N1CCN(C(=O)CCCc2ccccc2)CC1` (configuration not stated), for which the ID50 in test [3] came to 50 mg/kg; in test [4], 5 mg/kg.

As to `N#CC(c1ccncc1)N1CCN(CCNC(c2ccccc2)c2ccccc2)CC1` (configuration not stated), the results for the ID50 in test [3] and in test [5] were 29 mg/kg and 5 mg/kg, respectively.

With `N#CC(c1cncs1)N1CCN(C(=O)CC(c2ccccc2)c2ccccc2)CC1` (configuration not stated), the ID50 in test [3] is 25 mg/kg; in test [6], 0.75 mg/kg.

Consider `N#CC1(Nc2cccnc2)CCN(C(=O)CNC(c2ccccc2)c2ccccc2)CC1`, for which the ID50 in test [3] stood at 15 mg/kg; in test [6], 0.096 mg/kg.

Consider `N#CC(c1cccc([N+](=O)[O-])c1)N1CCN(C(=O)CC(c2ccccc2)c2ccccc2)CC1` (configuration not stated), for which the figures for the ID50 in test [3] and in test [6] were > 30 mg/kg and > 5 mg/kg, respectively.

Regarding `Cc1nnc2n1-c1sc(CCC(=O)N3CCOCC3)cc1C(c1ccccc1Cl)=NC2`, the ID50 in test [3] was 0.97 mg/kg; in test [6], 0.17 mg/kg.

In the case of `N#CC(c1cccnc1)N1CCN(C(=O)CNCCC(c2ccccc2)c2ccccc2)CC1` (configuration not stated), the ID50 in test [3] came to 14 mg/kg; in test [6], 0.21 mg/kg.

On to `CC(C(=O)N1CCN(C(C#N)c2cccnc2)CC1)c1ccccc1` (configuration not stated), for which the values for the ID50 in test [3] and in test [6] were > 50 mg/kg and 0.26 mg/kg, respectively.

Consider `N#CC(c1cccnc1)N1CCN(C(=O)OCC(c2ccccc2)c2ccccc2)CC1` (configuration not stated), for which the results for the ID50 in test [3] and in test [6] were > 30 mg/kg and 0.078 mg/kg, respectively.

Take `N#CC(c1cccnc1)N1CCN(C(=O)C(Cc2ccccc2)c2ccccc2)CC1` (configuration not stated): the values for the ID50 in test [3] and in test [6] were > 50 mg/kg and 0.12 mg/kg, respectively.
